Screening data (PubChem)
VLA-4 inh = inhibition in a human VLA-4 binding assay | P13612 | VLA-4 expressing cells, ligand binding flow cytometry | inhibition, % (about 7 µM as worked out from the volumes in the protocol) | 330,000 compounds, 0.2% hits; in the data active = inhibition above about 50%
Target sequence (P13612 whole entry, looked up): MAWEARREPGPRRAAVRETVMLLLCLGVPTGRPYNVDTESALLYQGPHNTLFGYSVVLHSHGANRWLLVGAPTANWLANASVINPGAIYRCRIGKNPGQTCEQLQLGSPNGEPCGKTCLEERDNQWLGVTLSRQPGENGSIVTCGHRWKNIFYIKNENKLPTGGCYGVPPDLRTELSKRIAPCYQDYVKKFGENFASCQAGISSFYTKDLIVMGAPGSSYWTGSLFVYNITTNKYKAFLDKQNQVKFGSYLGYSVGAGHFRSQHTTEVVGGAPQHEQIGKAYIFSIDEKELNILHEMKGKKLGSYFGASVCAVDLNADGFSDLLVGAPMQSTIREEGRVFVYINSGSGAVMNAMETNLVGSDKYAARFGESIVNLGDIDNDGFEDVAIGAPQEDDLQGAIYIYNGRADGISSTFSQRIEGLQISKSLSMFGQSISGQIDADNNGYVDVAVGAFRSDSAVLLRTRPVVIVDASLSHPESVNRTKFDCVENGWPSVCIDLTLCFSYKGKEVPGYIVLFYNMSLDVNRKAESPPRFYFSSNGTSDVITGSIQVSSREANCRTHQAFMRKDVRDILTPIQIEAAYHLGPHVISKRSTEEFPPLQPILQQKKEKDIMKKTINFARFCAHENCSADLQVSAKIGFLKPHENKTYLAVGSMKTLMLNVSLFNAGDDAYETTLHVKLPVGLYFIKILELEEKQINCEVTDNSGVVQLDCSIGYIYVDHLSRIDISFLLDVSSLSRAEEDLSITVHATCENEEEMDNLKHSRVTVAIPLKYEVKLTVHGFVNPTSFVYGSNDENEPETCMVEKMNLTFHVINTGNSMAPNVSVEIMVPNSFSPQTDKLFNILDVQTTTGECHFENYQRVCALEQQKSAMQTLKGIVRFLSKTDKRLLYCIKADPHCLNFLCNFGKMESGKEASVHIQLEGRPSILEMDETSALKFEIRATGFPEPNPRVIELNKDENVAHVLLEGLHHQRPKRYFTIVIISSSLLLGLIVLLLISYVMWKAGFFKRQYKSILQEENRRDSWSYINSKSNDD
TAAR1 agonist = agonists of human TAAR1. activation, % at 3 µM. 360,000 compounds, 0.99% hits. CHO RD-HGA16 TAAR1, Fluo-8 calcium fluorescence; vehicle wells 0%, saturating PEA agonist 100%. Q96RJ0;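 active = activation above the mean activation of all test compounds in the run plus 3 SD, cut at about 38% in these data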
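test system = CHO RD-HGA16 cells carrying human TAAR1 plus Gα16 | schedule = 17-24 h seeding, 75 min 37 °C dye, 30 min RT | compound dosing = 3 µM single concentration | control set = DMSO and PEA EC100 | replicates = n 1 | signal = Fluo-8 fluorescence, 5 s baseline then 140 s kinetic read | measure = percent activation vs PEA EC100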
Platelet DG rel = platelet dense granule release activity; inhibition, %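 (compounds screened at 7.5 µM in platelet-rich plasma)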; human platelet-rich plasma, SFLLRN dense granule ATP release, luminescence; 300,000 compounds, 0.22% hits;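 active = mean replicate score, as percent of positive control, at or above 50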
Rce1 inhib = inhibitors of yeast Ras-converting enzyme; Q03530; yeast membranes, quenched prenylated peptide cleavage fluorescence; calls only; 290,000 compounds, 0.27% hits;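 active = fall in fluorescence gain of 50% or more versus controls, with final raw signal at or below 3038400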
TAAR1 antag = human TAAR1 antagonism | Q96RJ0 | 360,000 compounds, 1.5% hits | CHO RD-HGA16 TAAR1, Fluo-8 calcium fluorescence, antagonist | inhibition, % at 3 µM;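 active = inhibition above a per-plate cutoff, the mean inhibition of test compounds on that plate plus 3 SD, cut at about 49% in these data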
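test system = CHO RD-HGA16 cells bearing hTAAR1 | replication = singlicate | controls = DMSO-only wells and EC80 β-PEA-stimulated wells | reagent = EC80 β-phenethylamine stimulus | read-out basis = percent inhibition of PEA-evoked calcium signal, max/basal emission ratio | schedule = seeding 17-24 h prior, 75-min 37 °C, 30-min RT dye loading | signal = kinetic Fluo-8 calcium fluorescence measurement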
TAAR1 ag confirm = confirmation of human TAAR1 agonists | shares compounds with TAAR1 agonist | CHO RD-HGA16 TAAR1, Fluo-8 calcium fluorescence; scaled: DMSO 0%, maximal phenethylamine 100% | activation, % at 3 µM | 2,400 compounds, 82% hits | AID 651783;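 active = activation above a cutoff set at the run's mean compound activation plus 3 SD, cut at about 39% in these data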
Ga16 ag counter = counter-screen for TAAR1 agonists: nonselective agonists in parental cells | AID 651787 | shares compounds with TAAR1 agonist | CHO-Ga16 parental, Fluo-8 calcium fluorescence; normalized to maximal ATP response, DMSO zero | 2,400 compounds, 50% hits | activation, % at 3 µM;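 active = activation above the run cutoff, the mean activation over all tested wells plus 3 SD, cut at about 12% in these data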
TAAR1 desens = counter-screen for human TAAR1 agonists: agonists that desensitize TAAR1; shares compounds with TAAR1 agonist; AID 651951; inhibition, % at 3 µM; 2,400 compounds, 46% hits; CHO RD-HGA16 hTAAR1, Fluo-8 calcium, beta-PEA response inhibition;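 active = inhibition above the run cutoff, the mean inhibition of all test compounds plus 3 SD, cut at about 49% in these data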;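 also: beta-PEA stimulus applied at its EC80; loss of beta-PEA calcium signal after compound pretreatment read as receptor desensitization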
Ga16 nonsel ant = nonselective Ga16 antagonism, counter-screen; shares compounds with TAAR1 agonist; CHO-Ga16 ATP-induced calcium, Fluo-8 fluorescence; inhibition, % at 3 µM; 2,400 compounds, 39% hits;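 active = inhibition above the plate's mean compound inhibition plus 3 SD, computed per plate, cut at about 22% in these data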
Of the large screens only hits and unclear results are named; the others gave an inactive call (follow-up assays come after a bar, where shown). An excerpt weighted towards active compounds, which were near 2.6% of everything screened.

O=C(NCC(c1ccco1)N1CCc2ccccc2C1)C(=O)Nc1ccc(F)cc1F (stereo not drawn)	TAAR1 agonist 58 | TAAR1 ag confirm 41 | Ga16 ag counter inactive | TAAR1 desens inactive | Ga16 nonsel ant inactive
CC1(c2ccc(OC(F)F)cc2)NC(=O)N(CC(=O)Nc2cccnc2Cl)C1=O (stereo not drawn)	TAAR1 agonist 129.0, TAAR1 antag 72.6 | TAAR1 ag confirm 130.9 | Ga16 ag counter 86.5 | TAAR1 desens 78.0 | Ga16 nonsel ant 39.5
Cc1cc(C)nc(OC(C(=O)O)C(OCC(C)C)(c2ccccc2)c2ccccc2)n1 (stereo not drawn)	TAAR1 agonist 108.4 | TAAR1 ag confirm 125.0 | Ga16 ag counter 74.4 | TAAR1 desens inactive | Ga16 nonsel ant inactive
O=C(CCN1CCc2ccccc2C(c2ccccc2)C1)c1ccc2c(c1)OCCO2 (stereo not drawn)	TAAR1 agonist 73.2, TAAR1 antag 52.5 | TAAR1 ag confirm 74.6 | Ga16 ag counter inactive | TAAR1 desens 76.5 | Ga16 nonsel ant inactive
O=C(NN1C(=O)C2C3c4ccccc4C(c4ccccc43)[C@@H]2C1=O)c1ccccc1 (stereo partly drawn)	none
CC(=O)c1ccc(C(=O)Nc2nnc(-c3ccc(Cl)cc3)o2)cc1	none
Cc1cccc(OCC(=O)NCC(=O)N/N=C/c2cccs2)c1	none
C=CCNC(=O)c1cccc2c1C(=O)c1ccc(N3CCOCC3)cc1S2(=O)=O	none (no result: Platelet DG rel, Rce1 inhib)
Oc1ccc(Br)cc1/C=N/NC(=S)NCCc1ccccc1	TAAR1 agonist 58 | TAAR1 ag confirm 74 | Ga16 ag counter 41 | TAAR1 desens inactive | Ga16 nonsel ant 47
O=C(NCC(c1ccco1)N1CCc2ccccc2C1)C(=O)Nc1ccccc1F (stereo not drawn)	TAAR1 agonist 46 | TAAR1 ag confirm 48 | Ga16 ag counter inactive | TAAR1 desens inactive | Ga16 nonsel ant inactive
COc1cc(OC)c(OC)cc1CCC(C)NCCC(c1ccccc1)c1ccccc1 (stereo not drawn)	TAAR1 agonist 52 | TAAR1 ag confirm 48 | Ga16 ag counter 19 | TAAR1 desens inactive | Ga16 nonsel ant 25
Cc1ccc(C)c(C(O)c2ncc(-c3cccc(C(F)(F)F)c3)[nH]2)c1 (stereo not drawn)	TAAR1 agonist 66, TAAR1 antag 66 (no result: VLA-4 inh, Platelet DG rel, Rce1 inhib) | TAAR1 ag confirm 58 | Ga16 ag counter 45 | TAAR1 desens inactive | Ga16 nonsel ant 33
CC1C(=O)N(Cc2cn(CCC3OCCCO3)nn2)CCS(=O)(=O)N1Cc1ccc(-c2ccc(F)cc2)cc1 (stereo not drawn)	none (no result: VLA-4 inh, Platelet DG rel, Rce1 inhib)
O=S(=O)(Nc1ccc(S(=O)(=O)Nc2ncccn2)cc1)c1ccccc1	none
CC1CC(C)C(=O)C(C(CC2CC(=O)NC(=O)C2)OC(=O)CC(=O)c2ccccc2)C1 (stereo not drawn)	none (no result: VLA-4 inh, Platelet DG rel, Rce1 inhib)
O=C(NCC(c1ccco1)N1CCCC1)c1cn(-c2ccccc2)nc1-c1ccc(F)cc1 (stereo not drawn)	none (no result: VLA-4 inh, Platelet DG rel, Rce1 inhib)
O=C(Nc1ncccc1O)C1CCN(S(=O)(=O)c2ccc3ccccc3c2)CC1	none
O=C(NC1CCCCC1)C(c1ccccc1)N(C(=O)c1csnn1)C1CC1 (stereo not drawn)	none (no result: Rce1 inhib)
CC(C)(C)NC(=O)CON=C1c2ccccc2-c2ccccc21	none
COc1ccc(N2CCN(CCCNC(=O)C(=O)c3c[nH]c4ccccc34)CC2)cc1	none
COc1cc(CN2CCc3ccccc3C2)ccc1O	none (no result: TAAR1 agonist, TAAR1 antag) | Ga16 ag counter inactive | Ga16 nonsel ant inactive
CCCCCSc1nc2c(cnn2-c2ccc(F)cc2)c(=O)[nH]1	none
C=C(C)Cn1c(CN(C)Cc2ccccc2)nc2c1c(=O)n(C)c(=O)n2C	none
CNc1nc(NCCOc2ccccc2Cl)c2sccc2n1	TAAR1 agonist 72, TAAR1 antag 72 (no result: VLA-4 inh, Platelet DG rel, Rce1 inhib) | TAAR1 ag confirm 51 | Ga16 ag counter 50 | TAAR1 desens 57 | Ga16 nonsel ant 47
CCC(C)(C)n1nnnc1C(c1ccc(O)c(OC)c1)N1CCc2ccccc2C1 (stereo not drawn)	TAAR1 agonist 104.0, TAAR1 antag 91.9 | TAAR1 ag confirm 105.7 | Ga16 ag counter 14.9 | TAAR1 desens 99.7 | Ga16 nonsel ant inactive
O=C(c1cc(-c2ccccc2)on1)N1CCc2ccccc2C1	TAAR1 agonist 48 (no result: Rce1 inhib) | TAAR1 ag confirm inactive | Ga16 ag counter inactive | TAAR1 desens inactive | Ga16 nonsel ant inactive
Cc1ccc(NC(=O)CN2C(=O)S/C(=C/c3ccc(O)c([N+](=O)[O-])c3)C2=O)cc1C	TAAR1 agonist 90.9, TAAR1 antag 80.4 (no result: VLA-4 inh, Platelet DG rel, Rce1 inhib) | TAAR1 ag confirm inactive | Ga16 ag counter inactive | TAAR1 desens inactive | Ga16 nonsel ant inactive
O=C(NN1C(=O)C2C(c3ccccc3)C=CC(c3ccccc3)C2C1=O)c1cccc(Br)c1 (stereo not drawn)	TAAR1 agonist 68.7, TAAR1 antag 87.0 | TAAR1 ag confirm 78.9 | Ga16 ag counter 72.2 | TAAR1 desens 85.1 | Ga16 nonsel ant 81.3
CCn1c(CNC(=O)c2ccc(F)cc2)cc2ccccc21	none
CCOC(=O)c1c(NS(=O)(=O)c2cccc(OC)c2)sc2c1CCC2	TAAR1 agonist 54.8 | TAAR1 ag confirm 64.2 | Ga16 ag counter 53.6 | TAAR1 desens inactive | Ga16 nonsel ant 26.0
OCCN1CCN(c2ncnc3c2ncn3[C@H]2CN(Cc3cccs3)C[C@@H](CO)O2)CC1	none (no result: VLA-4 inh, Platelet DG rel, Rce1 inhib)
COc1cc(C2c3cc4c(cc3OC(NCCc3ccccc3)C2C)OCO4)cc(OC)c1OC (stereo not drawn)	TAAR1 agonist 96.9, TAAR1 antag 91.1 (no result: VLA-4 inh, Platelet DG rel, Rce1 inhib) | TAAR1 ag confirm 97.1 | Ga16 ag counter inactive | TAAR1 desens 99.6 | Ga16 nonsel ant inactive
O=c1c(O)c(-c2cccs2)oc2ccc(Cl)cc12	TAAR1 agonist 292, TAAR1 antag 110 | TAAR1 ag confirm 152 | Ga16 ag counter 152 | TAAR1 desens 89 | Ga16 nonsel ant 85
OCCNc1nc(Nc2cccc(O)c2)nc2ccccc12	TAAR1 agonist 97, TAAR1 antag 84 | TAAR1 ag confirm 101 | Ga16 ag counter inactive | TAAR1 desens 98 | Ga16 nonsel ant inactive
Cc1nc(N2CCC(C)CC2)c2c(C)c(C(=O)Nc3ccc(C(F)(F)F)cc3)sc2n1	none
O=C(Nc1ccc(OCc2ccccc2)cc1)Nc1nnc([C@H]2C[C@H](O)[C@@H](CO)O2)s1	none (no result: VLA-4 inh, Platelet DG rel, Rce1 inhib)
CC(C)(C)C1CCc2onc(C(=O)NC3CCCC3)c2C1 (stereo not drawn)	TAAR1 agonist 45 | TAAR1 ag confirm 71 | Ga16 ag counter 39 | TAAR1 desens inactive | Ga16 nonsel ant inactive
O=c1ccc(-c2ccc(S(=O)(=O)N3CCN(c4cccc(Cl)c4)CC3)o2)n[nH]1	none
Cc1cccc(NC(=O)CN2C(=O)S/C(=C\c3ccc(O)c([N+](=O)[O-])c3)C2=O)c1	none
Cc1ccc(Nc2nc(N)c3ccccc3n2)cc1C	TAAR1 agonist 67.5 | TAAR1 ag confirm 67.0 | Ga16 ag counter inactive | TAAR1 desens 53.9 | Ga16 nonsel ant inactive
